Source: ChEMBL document CHEMBL4513216, “Probing the Open Global Health Chemical Diversity Library for Multistage-Active Starting Points for Next-Generation Antimalarials” (ACS Infect Dis, 2020)

experiment: Toxicity liver stage against HepG2, at 10uM; format: cell-based; parameters: test concentration 10 uM, cell line HepG2-A16-CD81EGFP; settings: human, HepG2-A16-CD81EGFP cells; read-out: INHIBITION
Method in brief: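 Uninfected HepG2-A16-CD81EGFP cells, 3 × 10^3 per well, 1536-well, plated on prespotted compound at 10 μM final, parasite-free screening media added to match infected plates; puromycin 10 μM positive, DMSO 0.5% negative; run in parallel with 48 h PbLuc assay at 37 °C, 5% CO2; viability by CellTiter-Glo luminescence, normalized to controls.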

Row | SMILES | cytotoxicity at 10 µM
1 | O=C(CCc1cc(O)no1)N1CCC(Cc2ccc(F)cc2)CC1 | -0.505%
2 | Cc1cc(-c2cnc(C)nc2CN(C)C(=O)c2ccccn2)on1 | 7.95%
3 | CNc1ncc(C(=O)N2CCCC(CO)(CCCOC)C2)cn1 (stereo not drawn) | -44.4%
4 | Cc1cc(C)n(C2CN(CCc3ccncc3)C2)n1 | -1.12%
5 | O=C(c1coc2ccccc12)N1CCCC(O)(CO)CC1 (stereo not drawn) | 6.41%
6 | CCc1cnc(N)nc1NCCCn1cc(Cl)cn1 | 3.5%
7 | CC(C1CC1)N(C)Cc1nnc(-c2ccc(Br)s2)o1 (stereo not drawn) | -11.2%
8 | Cc1ccc(C)c(S(=O)(=O)NCCC(=O)NCc2ccoc2)c1 | -11.5%
9 | CC(C)(C)C(=O)N1CCC(c2nc(O)cc(-c3ccncc3)n2)CC1 | -22%
10 | CC(C)N1CCCC(C(=O)N2CCN(c3cccc(C(=O)O)c3)CC2)C1 (stereo not drawn) | 9.45%
11 | CCOC(=O)c1sc(NC(=O)C(C)(C)C)c(C#N)c1C | 9.04%
12 | COCCc1noc(CN2CCCC2Cn2nc(C)nc2C)n1 (stereo not drawn) | -1.39%
13 | CCC1CCCN(Cc2nc3ccccc3c(=O)[nH]2)C1 (stereo not drawn) | -46%
14 | Cn1ccnc1C1CCN(S(=O)(=O)c2ccc3[nH]c(=O)[nH]c3c2)CC1 | 4.82%
15 | CS(=O)(=O)Cc1noc(CN2CCN(c3ccccc3Cl)CC2)n1 | 5.09%
16 | O=c1ccc2c([nH]1)CCC(NCc1ccc(F)cc1)C2 (stereo not drawn) | -1.87%
17 | Clc1cccc(N2CCC(NCc3ncc[nH]3)C2)c1 (stereo not drawn) | 7.41%
18 | CC(=O)Nc1nc(C(=O)N2CCCCC2Cn2cccn2)cs1 (stereo not drawn) | -31.4%
19 | CCNc1cc2c(nn1)CCN(C(=O)c1cc3nc(C)ccc3o1)C2 | -3.85%
20 | O=C(c1ccoc1)N1CCOCC2(CCN(Cc3cccs3)C2)C1 (stereo not drawn) | -2.98%
21 | CC(C)c1nc(C2CCCN(C(=O)CN3CCCNC3=O)C2)no1 (stereo not drawn) | -4.1%
22 | Cc1cnn(CC2CCCCN2C(=O)c2ccc(N(C)C)nc2)c1 (stereo not drawn) | -13.2%

Row | SMILES | cytotoxicity at 10 µM
23 | COCCN(Cc1ccccc1C)c1nc(C)nc2oc(C)nc12 | -51.8%
24 | CN(C)C(=O)[C@@H]1CCO[C@@H]2CCN(c3ncccn3)C[C@H]21 | 6.65%
25 | CC(=O)N(CCc1ccccc1)CC(=O)NC1(C#N)CC1 | 1.09%
26 | COC(=O)NCCCn1ccnc1-c1ccccc1 | -2.27%
27 | CCCNC(=O)CCNC(=O)Cc1nc(-c2ccco2)oc1C | 23.7%
28 | CCCNc1c(NC(=O)NCCOC)c(=O)oc2ccccc12 | -6.23%
29 | Cc1c[nH]c(CN(C)C(=O)[C@@]23CNC[C@@H]2CN(c2ncccn2)C3)n1 | -2.4%
30 | Cc1ccc(CN2C[C@@H]3COC[C@@H](CC(=O)N4CCOCC4)[C@@H]3C2)s1 | -2.04%
31 | CC(C)c1cc(CN2CCC(N)CC2)on1 | -10.7%
32 | COc1ccc(F)c(-c2cc(O)nc(N)n2)c1 | 2.05%
33 | Cc1nnc(C(C)N2CCc3[nH]c4ccc(Cl)cc4c3C2)o1 (stereo not drawn) | -9.77%
34 | Cc1ccc(N2CCC3(CCN(C(=O)c4ccccn4)CC3)CC2)nn1 | 0.255%
35 | CCOC(=O)N1CC(=O)N(Cc2cccc(OC)c2OC)CC(O)C1 (stereo not drawn) | -3.66%
36 | Cc1ccnc(NC(=O)C2CCN(CCCn3ccnc3)CC2)c1 | -57.9%
37 | CC(=O)NC[C@H]1OC[C@@H](NC2CCC(F)(F)CC2)[C@@H]1O | -8.57%
38 | CS(=O)(=O)NC1CCN(C(=O)c2cnc(-c3cccnc3)nc2)CC1 | -6.47%
39 | Cn1cc(NC(=O)NCc2ccoc2)ccc1=O | 4.14%
40 | O=C(c1ccccn1)N1C[C@H]2CC[C@@H](C1)N(C(=O)CCC(F)(F)F)C2 | 4.37%
41 | COCCOc1ncccc1C(=O)N1CCCC1Cn1cc(C)cn1 (stereo not drawn) | -2.95%
42 | Cc1nc(CN2CCN(Cc3ccoc3)Cc3cccnc32)cs1 | -5.25%
43 | CCc1nc(CN2CCCN(C(=O)CC3CCCC3)CC2)cs1 | -25.2%
44 | CC(C)c1nc2c(n1C)CCN(CC(=O)Nc1cccnc1)C2 | -9.52%

Row | SMILES | cytotoxicity at 10 µM
45 | CN(C)C(=O)N1C[C@H](Oc2ccccn2)[C@H]2OCCC[C@H]21 | 6.07%
46 | CC(C)n1cc(C(=O)N2CCN(c3cccc(C(F)(F)F)c3)CC2)cn1 | 5.37%
47 | Cc1[nH]ncc1C(=O)N1CCCN(Cc2nccn2C(C)C)CC1 | -6.33%
48 | Cn1cc(NC(=O)Cn2c(CS(C)(=O)=O)nc3ccccc32)cn1 | 1.31%
49 | COc1ccc(-n2cnnc2CC2CCNCC2)cc1 | -5.53%
50 | CCC(CO)N(Cc1cccnc1)C(=O)c1ccc(C)[nH]c1=O (stereo not drawn) | -3.95%
51 | c1ccc(CO[C@H]2CO[C@@]3(CCCN(Cc4ccncc4)C3)C2)nc1 | 1.44%
52 | CC(CC(=O)N1CCCN(Cc2cscn2)CC1)n1cccc1 (stereo not drawn) | -8.01%
53 | Fc1cccc(C2(CNC3CCSC3)CCOCC2)c1 (stereo not drawn) | -1.86%
54 | Cc1ccc(N2CCN(CC3CC3)C3(CCN(C(C)C)CC3)C2=O)cn1 | 16%
55 | COc1ccc(CC(=O)N2C[C@@H]3COC[C@]3(CN(C)C)C2)cc1 | -3.01%
56 | COc1ccc(C(C(=O)O)N2CCC(Cn3cccn3)CC2)c(OC)n1 (stereo not drawn) | -9.46%
57 | Cc1ccc(-n2cc(C(=O)NCc3nnc4n3CCCCC4)nn2)cc1 | -3.32%
58 | CC(=O)N1CC[C@H]2OCC[C@@H](C(=O)NCc3ccco3)[C@H]2C1 | -81.5%
59 | CNC(=O)C1CN(Cc2c[nH]cn2)CCN(C2CCOCC2)C1 (stereo not drawn) | -17%
60 | O=c1[nH]c2nc(NC3CC3)ncc2c(=O)n1-c1ccc(F)cc1 | -4.06%
61 | CS(=O)(=O)N1CCC2(CC1)c1ccccc1[C@@H](N1CCSCC1)[C@@H]2O | -9.71%
62 | CCOC1CCN(CCc2nc(-c3cccc(Cl)c3)no2)CC1 | -0.139%
63 | COCCN(CC(F)F)c1cc(COC)nc2ncnn12 | 9.08%
64 | [O-][S+](Cc1c(F)cccc1Cl)Cc1nnnn1C1CC1 (stereo not drawn) | 0.0902%
65 | O=C(CN1CCN(C(=O)c2ccccc2)CC1)Nc1ncc(Br)cc1Br | 8.63%
66 | N#Cc1cc(S(N)(=O)=O)ccc1NC1CCc2ccc(F)cc21 (stereo not drawn) | 8.08%

Row | SMILES | cytotoxicity at 10 µM
67 | CS(=O)(=O)N1CCC(Oc2ccc(C(=O)NCCC(N)=O)cc2Cl)CC1 | -1.28%
68 | Cc1cc(C2CCCN2Cc2nc3ccccc3o2)on1 (stereo not drawn) | -17%
69 | Cc1ccc(CN2C[C@@H]3CN(C(=O)c4cccn4C)C[C@@H]3C2)cc1 | -4.25%
70 | CN1Cc2ccccc2CC2(CCN(c3ncc(F)cn3)CC2)C1=O | 6.59%
71 | Cc1nccn1CCN(C)c1nc(-c2cccnc2)nc2c1CCNC2 | -21.2%
72 | CN(Cc1ccco1)C(=O)NCc1nnc2n1CCC2 | 16.9%
73 | CC(C)CC(CCO)CNC(=O)N1CCCC1(C)C (stereo not drawn) | -12.7%
74 | CCCN1CCCn2nc(CNS(=O)(=O)c3cccc(C#N)c3)cc2C1 | -2.96%
75 | COc1ccc(CN2C[C@@H]3OCCN(CC4CCCO4)[C@@H]3C2)cc1 (stereo partly drawn) | -0.851%
76 | CC(Oc1cc(Cl)cc(Cl)c1)C(=O)NCCOCC(N)=O (stereo not drawn) | -5.82%
77 | O=S(=O)(NCc1ccc(S(=O)(=O)N2CCCC2)s1)c1cc(Cl)ccc1Cl | -43.4%
78 | CCc1cc(NCCC(F)(F)F)nc(N2CCOCC2)n1 | -4.65%
79 | O=C1[C@H]2CN(Cc3ccncc3)C[C@H]2CN1c1cncnc1 | -0.748%
80 | CN(Cc1ccsc1)C(=O)C1CCC(=O)N(Cc2ccccn2)C1 (stereo not drawn) | 0.0228%
81 | CN(C(=O)NCc1ccsc1)C1CCN(c2ccccc2)C1=O (stereo not drawn) | -5.63%
82 | Cn1cc(CN2CCOCC3(CCN(C4CCOCC4)C3)C2)cn1 (stereo not drawn) | -3.92%
83 | N#CC1(C(=O)N2Cc3cc(-c4cc[nH]n4)ccc3C2c2cnco2)CC1 (stereo not drawn) | 25.5%
84 | CC(=O)N(Cc1ncc(C(C)C)o1)C1CCN(CC2CCC2)C1 (stereo not drawn) | -11.8%
85 | COCCNC(=O)[C@H]1C[C@@H]2CCN(Cc3ccoc3)C[C@H]2O1 | 2.31%
86 | CCc1ccc(CN2CCC3(CC2)C(=O)N(C)CCN3CC)cc1 | -4.13%
87 | CCN(C)S(=O)(=O)N[C@H]1CN(c2ccc(F)cn2)C[C@@H]1C(C)C | 10.8%
88 | Cc1c(C)n(Cc2ccncc2)c2nc3c(c(N)c12)CCCC3 | 1.4%

Row | SMILES | cytotoxicity at 10 µM
89 | Cc1cc(C)n(C2CCCN(C(=O)c3c(C)c(C)n[nH]c3=O)C2)n1 (stereo not drawn) | 3.18%
90 | CC(C)c1cc(=O)[nH]c(-c2ccccc2CN2CCCC2C)n1 (stereo not drawn) | 10.4%
91 | CCN(CC)S(=O)(=O)c1ccc2c(c1)N(Cc1cccnc1)C(=O)CS2 | 1.82%
92 | O=C(Nc1cc(C(F)(F)F)c[nH]c1=O)N1CCOCC1 | -3.03%
93 | CN(C)Cc1nn(C)c2c1CN(S(=O)(=O)c1ccccc1F)C2 | 5.6%
94 | CSc1ccccc1C(=O)NCCCN1CCc2ccccc2C1 | -15.6%
95 | O=C(NCCSCc1ccco1)c1ccc(N2CCOCC2)cc1 | -0.971%
96 | CC(c1nc(-c2ccccc2)no1)N1CC(n2cccn2)C1 (stereo not drawn) | 1.62%
97 | O[C@H]1COCCN(Cc2cccc(C(F)(F)F)c2)C1 | -1.8%
98 | O=C(O)c1cccc(CC2CCN(c3ncc(F)cn3)CC2)c1 | -108%
99 | Cc1nn(C(C)C)cc1S(=O)(=O)N(C)Cc1nonc1C | 11.6%
100 | CC(C)NCc1nc(-c2ccc3c(c2)OCO3)c[nH]1 | 6.24%
101 | CNCC(=O)N1CC(c2cc(Nc3ncccn3)nc(C)n2)C1 | 4.19%
102 | CO[C@@H]1CN(C)S(=O)(=O)[C@@]12CCN(Cc1ccccc1)C2 | 3.02%
103 | CN(C)C(=O)c1cccc(NC(=O)N2CCCC(C(F)(F)F)C2)c1 (stereo not drawn) | 6.37%
104 | COCC(=O)N1CCC2(CC1)CC(N1CCOCC1)c1ccc(C)cc12 (stereo not drawn) | -116%
105 | CCc1ccc(CNC(=O)c2ccc(N3CCOC3=O)cc2)s1 | 22.5%
106 | CC(CO)NC(=O)Nc1ccc(COC2CCCC2)cc1 (stereo not drawn) | -7.41%
107 | CC(NCc1nnc2n1CCCC2)c1nc(-c2cccs2)no1 (stereo not drawn) | -39.5%
108 | CCOc1cc(CNCc2nc(C)cc(=O)[nH]2)c(Cl)cc1OC(C)C | -7.83%
